Laboratory results from ChEMBL document CHEMBL1165856, “Naftifine-analogues as anti-Trypanosoma cruzi agents” (Eur J Med Chem, 2010).
In brackets after ≈: the same amount, converted by molar mass.

Assays:
[1] = tested on: Aspergillus niger; assay: Antifungal activity against Aspergillus niger ATCC 9029 after 48 hrs; assay type: functional; conditions: ATCC 9029, 48 h
Method in brief: (§1)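 Aspergillus spp. were tested by CLSI M38-A broth microdilution in RPMI 1640 with MOPS at pH 7.0. Spore inoculum is 10³ CFU/mL, with two-fold compound dilutions and final DMSO ≤1%. Incubated at 35 °C in a moist, dark chamber. MIC is read visually as total growth inhibition, at a time set by growth of the control fungus.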

[2] = Cytotoxicity against mouse J774 cells after 48 hrs by MTT assay; assay type: cell-based; conditions: read-out: ID50
Method in brief: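 J-774 macrophages were seeded at 1 × 10⁵ cells/well in RPMI 1640 with 20% heat-inactivated FCS and left to attach for 48 h at 37 °C in 5% CO₂. Cells were then exposed to compounds for 48 h. MTT was added at 0.4 mg/mL final, formazan was dissolved in DMSO, and A595 was read. ID50 is the concentration cutting control absorbance by 50%, averaged over three experiments.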

[3] = tested on: Cryptococcus neoformans; assay: Antifungal activity against Cryptococcus neoformans ATCC 32264 after 48 hrs; assay type: functional; conditions: Cryptococcus neoformans, ATCC 32264, 48 h; for MIC: read-out: MIC
Method in brief: (§2)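 CLSI M27-A2 broth microdilution in RPMI 1640 buffered to pH 7.0 with MOPS. Inoculum is 10³ CFU/mL from Sabouraud-grown yeasts. Compound is two-fold serially diluted, final DMSO ≤1%. Incubated at 35 °C in a moist, dark chamber and read visually at 48 h. MIC is the lowest concentration giving total growth inhibition.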

[4] = tested on: Trichophyton rubrum; assay: Antifungal activity against Trichophyton rubrum C 113 after 48 hrs; assay type: functional; conditions: C 113, 48 h
Method in brief: (§3)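 Dermatophytes were tested by CLSI M38-A microdilution in MOPS-buffered RPMI 1640 at pH 7.0. Inoculum is 10³ CFU/mL, with two-fold serial compound dilutions and final DMSO ≤1%. Trays are kept at 28–30 °C in a moist, dark chamber. MIC is the lowest concentration with total growth inhibition, read visually when control growth allows.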

[5] = tested on: Aspergillus fumigatus; assay: Antifungal activity against Aspergillus fumigatus ATCC 26934 after 48 hrs; assay type: functional; conditions: ATCC 26934, 48 h; method in brief: as §1
[6] = tested on: Nannizzia gypsea; assay: Antifungal activity against Microsporum gypseum C 115 after 48 hrs; assay type: functional; conditions: C 115, 48 h; method in brief: as §3
[7] = tested on: Trichophyton mentagrophytes; assay: Antifungal activity against Trichophyton mentagrophytes ATCC 9972 after 48 hrs; assay type: functional; conditions: ATCC 9972, 48 h; method in brief: as §3
[8] = tested on: Candida tropicalis; assay: Antifungal activity against Candida tropicalis C 131 2000 after 48 hrs; assay type: functional; conditions: Candida tropicalis, C 131 2000, 48 h; read-out: MIC; method in brief: as §2
[9] = tested on: Saccharomyces cerevisiae; assay: Antifungal activity against Saccharomyces cerevisiae ATCC 9763 after 48 hrs; assay type: functional; conditions: ATCC 9763, 48 h; method in brief: as §2
[10] = tested on: Candida albicans; assay: Antifungal activity against Candida albicans ATCC 10231 after 48 hrs; assay type: functional; conditions: ATCC 10231, 48 h; method in brief: as §2
[11] = Selectivity index, ratio of ID50 for mouse J774 cells to ID50 for Trypanosoma cruzi Tulahuen 2; assay type: toxicity, cell-based; conditions: J774 cells versus Trypanosoma cruzi Tulahuen 2
Method in brief: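 Selectivity index is the ID50 in J-774 macrophages (48 h MTT) divided by the ID50 against Tulahuen 2 epimastigotes (day-5 A600 growth).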

[12] = tested on: Aspergillus flavus; assay: Antifungal activity against Aspergillus flavus ATCC 9170 after 48 hrs; assay type: functional; conditions: ATCC 9170, 48 h; method in brief: as §1
[13] = tested on: Trypanosoma cruzi; assay: Antitrypanosomal activity against Trypanosoma cruzi Tulahuen 2 at 25 uM; assay type: functional
Method in brief: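 Tulahuen 2 epimastigotes (8 × 10⁶ cells/mL, 28 °C, BHI-tryptose with 5% FBS) were exposed to a single drug concentration, with final DMSO ≤0.4% and a vehicle control. Percent growth inhibition = {1 − [(Ap − A0p)/(Ac − A0c)]} × 100, using A600 of drug and control cultures at day 0 and day 5.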

[14] = tested on: Trypanosoma cruzi; assay: Antitrypanosomal activity against Trypanosoma cruzi Tulahuen 2; assay type: functional; conditions: read-out: ID50 (the source's name)
Method in brief: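 Epimastigotes were grown at 28 °C in BHI-tryptose with 5% FBS. Stationary-phase parasites are inoculated at 8 × 10⁶ cells/mL into medium containing increasing drug concentrations from DMSO stock (final DMSO ≤0.4%; vehicle control). Growth is followed by A600. ID50 is the concentration that halves the day-5 absorbance ratio relative to control.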

SMILES | MIC [1] [µg/mL] | CC50 at 48 h [2] [µM] | MIC [3] [µg/mL] | MIC [4] [µg/mL] | MIC [5] [µg/mL] | MIC [6] [µg/mL] | MIC [7] [µg/mL] | MIC [8] [µg/mL] | MIC [9] [µg/mL] | MIC [10] [µg/mL] | selectivity ratio [11] | MIC [12] [µg/mL] | inhibition at 25 µM [13] [%] | MFC [3] [µg/mL] | MFC [4] [µg/mL] | MFC [6] [µg/mL] | MFC [7] [µg/mL] | IC50 [14] [µM]
CC(=O)N1CCN(c2ccc(OCC3COC(Cn4ccnc4)(c4ccc(Cl)cc4Cl)O3)cc2)CC1 (stereo not drawn) [KETOCONAZOLE] | 0.25 (≈ 0.47 µM) | 339 | 0.25 (≈ 0.47 µM) | 0.025 (≈ 0.047 µM) | 0.125 (≈ 0.235 µM) | 0.05 (≈ 0.0941 µM) | 0.025 (≈ 0.047 µM) | 0.5 (≈ 0.941 µM) | 0.5 (≈ 0.941 µM) | 0.5 (≈ 0.941 µM) | 19.9 | 0.5 (≈ 0.941 µM) | – | – | – | – | – | –
C=CCNC(=S)N/N=C/c1ccc2c(c1)[n+]([O-])c(C#N)c(N)[n+]2[O-] | > 250 | – | > 250 | > 250 | > 250 | > 250 | > 250 | > 250 | > 250 | > 250 | – | > 250 | 6 | – | – | – | – | –
C=CCNC(=S)N/N=C/c1ccc2c(c1)[n+]([O-])c(C(=O)Nc1ccccc1)c(C)[n+]2[O-] | > 250 | – | 250 (≈ 573 µM) | 250 (≈ 573 µM) | > 250 | 250 (≈ 573 µM) | 250 (≈ 573 µM) | > 250 | > 250 | > 250 | – | > 250 | 0 | > 250 | 250 (≈ 573 µM) | 250 (≈ 573 µM) | 250 (≈ 573 µM) | –
COc1nn(CCOCCN(C)C/C=C/c2ccccc2)c2ccc([N+](=O)[O-])cc12 | – | < 100 | – | – | – | – | – | – | – | – | < 4.3 | – | – | – | – | – | – | 23.1
N#Cc1c2ccccc2[n+]([O-])n1CC/C=C\c1ccc(Cl)cc1 | – | – | – | – | – | – | – | – | – | – | – | – | 20 | – | – | – | – | –
CN(C/C=C/c1ccccc1)Cc1ccc2c(c1)=[N+]([O-])C(C)(C)[N+]=2[O-] | – | > 400 | – | – | – | – | – | – | – | – | > 17.6 | – | – | – | – | – | – | 22.7
[O-][n+]1onc2ccc(CN3CCN(C/C=C/c4ccccc4)CC3)cc21 | – | – | – | – | – | – | – | – | – | – | – | – | 14 | – | – | – | – | –
C=CCNC(=S)N/N=C/c1ccc2c(c1)[n+]([O-])c(C)c(C)[n+]2[O-] | > 250 | – | > 250 | > 250 | > 250 | > 250 | > 250 | > 250 | > 250 | > 250 | – | > 250 | 21 | – | – | – | – | –
CN(C/C=C/c1ccccc1)CCOCCn1nc(OCc2ccccc2)c2cc([N+](=O)[O-])ccc21 | – | < 100 | – | – | – | – | – | – | – | – | < 10 | – | – | – | – | – | – | 10
C=CCNC(=S)N/N=C/c1ccc2no[n+]([O-])c2c1 | > 250 | – | > 250 | > 250 | > 250 | > 250 | > 250 | > 250 | > 250 | > 250 | – | > 250 | 33 | – | – | – | – | –
C=CCNC(=S)N/N=C/c1ccc2c(c1)=[N+]([O-])C(C)(C)[N+]=2[O-] | > 250 | 104 | > 250 | 250 (≈ 783 µM) | > 250 | 250 (≈ 783 µM) | 250 (≈ 783 µM) | > 250 | > 250 | > 250 | 14.4 | > 250 | – | – | 250 (≈ 783 µM) | 250 (≈ 783 µM) | 250 (≈ 783 µM) | 7.2
N#Cc1c2ccccc2[n+]([O-])n1CC/C=C\c1ccccc1 | – | – | – | – | – | – | – | – | – | – | – | – | 30 | – | – | – | – | –
N#Cc1c2ccccc2[n+]([O-])n1C/C=C/c1ccccc1 | > 250 | – | > 250 | 62.5 (≈ 227 µM) | > 250 | 62.5 (≈ 227 µM) | 62.5 (≈ 227 µM) | > 250 | > 250 | > 250 | – | > 250 | 28 | – | 125 (≈ 454 µM) | 125 (≈ 454 µM) | 125 (≈ 454 µM) | –
N#Cc1c(N)[n+]([O-])c2ccc(CN3CCN(C/C=C/c4ccccc4)CC3)cc2[n+]1[O-] | – | – | – | – | – | – | – | – | – | – | – | – | 0 | – | – | – | – | –
